Measurements from ChEMBL document CHEMBL5724801, “EUbOPEN Chemogenomics Library - Multiplex” (2024).
Where “and” joins values, the source holds several entries; their conditions need not be identical. Equal values may be shown once.

Assays:
HEK-293T = experiment: Multiplex assay against HEK293T; type: toxicity, cell-based; conditions: human
Summary of the method: (§1)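 Imaging took place on a CQ1 microscope at 37°C and 5% CO2 once compound had been added to live cells stained at seeding with Hoechst33342, BioTracker Green Microtubule Cytoskeleton Dye, MitoTracker Red and Annexin V Alexa Fluor 680. CellPathfinder machine-learning gating classed cells as Hoechst high-intensity objects or normal cells, classed normal cells as having healthy, pyknosed or fragmented nuclei, and classed pyknosed cells as mitotic or apoptotic. Tubulin, mitochondrial-mass and membrane-permeability phenotypes are per cents of the healthy-nucleus cells.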

Fibroblast = experiment: Multiplex assay against human fibroblast; type: toxicity, cell-based; summary of the method: as §1
[1] = 12 h, 1 µM, compound concentration 1 uM
[2] = 12 h, 10 µM, compound concentration 10 uM
[3] = 24 h, 1 µM, compound concentration 1 uM
[4] = 24 h, 10 µM, compound concentration 10 uM
[5] = 48 h, 1 µM, compound concentration 1 uM
[6] = 48 h, 10 µM, compound concentration 10 uM

CCc1cc2cc(NS(=O)(=O)c3ccc(C#N)cc3)ccc2n(CC)c1=O
Population Apoptotic (%) (HEK-293T; [1]): 43% and 40% | Population Fragmented Nuclei (%) (HEK-293T; [1]): 8% and 7% | Population Healthy Nuclei (%) (HEK-293T; [1]): 78% | Population Hoechst High Intensity Objects (%) (HEK-293T; [1]): 9% and 7% | Population Membrane Permeable-Phenotype (%) (HEK-293T; [1]): 0% | Population Mitochondria Different-Phenotype (%) (HEK-293T; [1]): 37% and 64% | Population Mitotic Cells (%) (HEK-293T; [1]): 56% and 59% | Population Normal (%) (HEK-293T; [1]): 90% and 92% | Population Pyknosed Nuclei (%) (HEK-293T; [1]): 12% and 14% | Population Tubulin-Different-Phenotype (%) (HEK-293T; [1]): 28% and 29% | Total Cell Count (HEK-293T; [1]): 411 and 338 | Population Apoptotic (%) (HEK-293T; [2]): 38% and 65% | Population Fragmented Nuclei (%) (HEK-293T; [2]): 7% and 6% | Population Healthy Nuclei (%) (HEK-293T; [2]): 80% and 69% | Population Hoechst High Intensity Objects (%) (HEK-293T; [2]): 7% and 16% | Population Membrane Permeable-Phenotype (%) (HEK-293T; [2]): 0% | Population Mitochondria Different-Phenotype (%) (HEK-293T; [2]): 47% and 71% | Population Mitotic Cells (%) (HEK-293T; [2]): 61% and 34% | Population Normal (%) (HEK-293T; [2]): 92% and 83% | Population Pyknosed Nuclei (%) (HEK-293T; [2]): 12% and 23% | Population Tubulin-Different-Phenotype (%) (HEK-293T; [2]): 48% and 41% | Total Cell Count (HEK-293T; [2]): 404 and 291 | Population Apoptotic (%) (HEK-293T; [3]): 29% and 43% | Population Fragmented Nuclei (%) (HEK-293T; [3]): 8% and 7% | Population Healthy Nuclei (%) (HEK-293T; [3]): 80% and 84% | Population Hoechst High Intensity Objects (%) (HEK-293T; [3]): 5% | Population Membrane Permeable-Phenotype (%) (HEK-293T; [3]): 1% and 0% | Population Mitochondria Different-Phenotype (%) (HEK-293T; [3]): 19% and 44% | Population Mitotic Cells (%) (HEK-293T; [3]): 70% and 56% | Population Normal (%) (HEK-293T; [3]): 94% | Population Pyknosed Nuclei (%) (HEK-293T; [3]): 11% and 7% | Population Tubulin-Different-Phenotype (%) (HEK-293T; [3]): 18% and 22% | Total Cell Count (HEK-293T; [3]): 510 and 403 | Population Apoptotic (%) (HEK-293T; [4]): 33% and 63% | Population Fragmented Nuclei (%) (HEK-293T; [4]): 9% and 10% | Population Healthy Nuclei (%) (HEK-293T; [4]): 80% and 73% | Population Hoechst High Intensity Objects (%) (HEK-293T; [4]): 6% and 17% | Population Membrane Permeable-Phenotype (%) (HEK-293T; [4]): 0% and 1% | Population Mitochondria Different-Phenotype (%) (HEK-293T; [4]): 36% and 58% | Population Mitotic Cells (%) (HEK-293T; [4]): 66% and 36% | Population Normal (%) (HEK-293T; [4]): 93% and 82% | Population Pyknosed Nuclei (%) (HEK-293T; [4]): 10% and 16% | Population Tubulin-Different-Phenotype (%) (HEK-293T; [4]): 32% and 29% | Total Cell Count (HEK-293T; [4]): 478 and 332 | Population Apoptotic (%) (HEK-293T; [5]): 30% and 38% | Population Fragmented Nuclei (%) (HEK-293T; [5]): 11% and 14% | Population Healthy Nuclei (%) (HEK-293T; [5]): 81% and 79% | Population Hoechst High Intensity Objects (%) (HEK-293T; [5]): 2% and 4% | Population Membrane Permeable-Phenotype (%) (HEK-293T; [5]): 1% | Population Mitochondria Different-Phenotype (%) (HEK-293T; [5]): 11% and 23% | Population Mitotic Cells (%) (HEK-293T; [5]): 69% and 61% | Population Normal (%) (HEK-293T; [5]): 97% and 95% | Population Pyknosed Nuclei (%) (HEK-293T; [5]): 6% and 5% | Population Tubulin-Different-Phenotype (%) (HEK-293T; [5]): 13% and 12% | Total Cell Count (HEK-293T; [5]): 878 and 608 | Population Apoptotic (%) (HEK-293T; [6]): 26% and 47% | Population Fragmented Nuclei (%) (HEK-293T; [6]): 14% and 16% | Population Healthy Nuclei (%) (HEK-293T; [6]): 78% and 73% | Population Hoechst High Intensity Objects (%) (HEK-293T; [6]): 4% and 10% | Population Membrane Permeable-Phenotype (%) (HEK-293T; [6]): 1% | Population Mitochondria Different-Phenotype (%) (HEK-293T; [6]): 23% and 40% | Population Mitotic Cells (%) (HEK-293T; [6]): 73% and 52% | Population Normal (%) (HEK-293T; [6]): 95% and 89% | Population Pyknosed Nuclei (%) (HEK-293T; [6]): 6% and 9% | Population Tubulin-Different-Phenotype (%) (HEK-293T; [6]): 20% and 23% | Total Cell Count (HEK-293T; [6]): 734 and 383 | Population Apoptotic (%) (Fibroblast; [1]): 42% | Population Fragmented Nuclei (%) (Fibroblast; [1]): 16% and 27% | Population Healthy Nuclei (%) (Fibroblast; [1]): 64% and 40% | Population Hoechst High Intensity Objects (%) (Fibroblast; [1]): 1% and 6% | Population Membrane Permeable-Phenotype (%) (Fibroblast; [1]): 1% and 9% | Population Mitochondria Different-Phenotype (%) (Fibroblast; [1]): 3% and 7% | Population Mitotic Cells (%) (Fibroblast; [1]): 57% | Population Normal (%) (Fibroblast; [1]): 98% and 93% | Population Pyknosed Nuclei (%) (Fibroblast; [1]): 18% and 32% | Population Tubulin-Different-Phenotype (%) (Fibroblast; [1]): 24% and 39% | Total Cell Count (Fibroblast; [1]): 157 and 173 | Population Apoptotic (%) (Fibroblast; [2]): 42% and 18% | Population Fragmented Nuclei (%) (Fibroblast; [2]): 18% and 19% | Population Healthy Nuclei (%) (Fibroblast; [2]): 54% and 43% | Population Hoechst High Intensity Objects (%) (Fibroblast; [2]): 1% and 5% | Population Mitochondria Different-Phenotype (%) (Fibroblast; [2]): 5% and 6% | Population Mitotic Cells (%) (Fibroblast; [2]): 57% and 81% | Population Normal (%) (Fibroblast; [2]): 98% and 94% | Population Pyknosed Nuclei (%) (Fibroblast; [2]): 26% and 37% | Population Tubulin-Different-Phenotype (%) (Fibroblast; [2]): 65% and 74% | Total Cell Count (Fibroblast; [2]): 133 and 153 | Population Apoptotic (%) (Fibroblast; [3]): 53% and 43% | Population Fragmented Nuclei (%) (Fibroblast; [3]): 19% and 26% | Population Healthy Nuclei (%) (Fibroblast; [3]): 63% and 48% | Population Hoechst High Intensity Objects (%) (Fibroblast; [3]): 5% and 6% | Population Membrane Permeable-Phenotype (%) (Fibroblast; [3]): 1% and 9% | Population Mitochondria Different-Phenotype (%) (Fibroblast; [3]): 4% and 8% | Population Mitotic Cells (%) (Fibroblast; [3]): 46% and 56% | Population Normal (%) (Fibroblast; [3]): 94% and 93% | Population Pyknosed Nuclei (%) (Fibroblast; [3]): 17% and 25% | Population Tubulin-Different-Phenotype (%) (Fibroblast; [3]): 26% and 51%
